Measurements reported in ChEMBL document CHEMBL1136924 (J Med Chem, 2009).
One block for each compound: values may come before it. Activity calls are given as the source filed them.

Legend:
[1] = target: T1, 5-hydroxytryptamine receptor 3A (Rattus norvegicus, UniProt P35563); experiment: Displacement of [3H]LY278584 from 5HT3 receptor in rat cortical homogenate
T1 sequence (P35563 whole entry): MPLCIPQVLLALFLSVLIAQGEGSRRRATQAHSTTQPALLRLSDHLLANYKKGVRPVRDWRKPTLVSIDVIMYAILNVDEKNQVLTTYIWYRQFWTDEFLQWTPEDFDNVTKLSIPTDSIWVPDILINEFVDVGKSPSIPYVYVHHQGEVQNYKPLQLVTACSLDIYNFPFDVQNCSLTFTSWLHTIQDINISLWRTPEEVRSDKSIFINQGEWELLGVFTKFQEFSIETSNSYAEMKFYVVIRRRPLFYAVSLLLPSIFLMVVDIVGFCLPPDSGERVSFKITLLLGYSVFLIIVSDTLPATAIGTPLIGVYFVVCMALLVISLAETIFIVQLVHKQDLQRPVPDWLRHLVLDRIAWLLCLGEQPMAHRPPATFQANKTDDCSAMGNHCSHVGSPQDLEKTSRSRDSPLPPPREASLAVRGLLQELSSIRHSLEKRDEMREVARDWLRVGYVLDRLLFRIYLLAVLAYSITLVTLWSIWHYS

[2] = target: T2, 5-hydroxytryptamine receptor 1A (Rattus norvegicus, UniProt P19327); experiment: Displacement of [3H]8-OHDPAT from 5HT1A receptor in rat hippocampus; format: tissue-based
T2 sequence (P19327 whole entry): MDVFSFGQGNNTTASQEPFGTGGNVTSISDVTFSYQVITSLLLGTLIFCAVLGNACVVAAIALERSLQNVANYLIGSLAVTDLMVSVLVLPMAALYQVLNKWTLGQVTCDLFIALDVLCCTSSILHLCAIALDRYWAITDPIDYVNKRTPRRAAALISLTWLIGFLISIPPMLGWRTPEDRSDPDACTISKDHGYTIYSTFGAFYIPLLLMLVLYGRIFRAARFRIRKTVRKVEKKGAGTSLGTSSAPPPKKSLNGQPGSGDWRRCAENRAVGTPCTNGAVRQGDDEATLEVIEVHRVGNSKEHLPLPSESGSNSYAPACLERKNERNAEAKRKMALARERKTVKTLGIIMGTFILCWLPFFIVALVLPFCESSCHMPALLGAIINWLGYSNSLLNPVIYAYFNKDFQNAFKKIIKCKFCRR

[3] = target: 5-hydroxytryptamine receptor 2A (Rattus norvegicus, UniProt P14842); experiment: Displacement of [3H]ketanserin from 5HT2A receptor in rat cortex
Sequence of 5-hydroxytryptamine receptor 2A (P14842 whole entry): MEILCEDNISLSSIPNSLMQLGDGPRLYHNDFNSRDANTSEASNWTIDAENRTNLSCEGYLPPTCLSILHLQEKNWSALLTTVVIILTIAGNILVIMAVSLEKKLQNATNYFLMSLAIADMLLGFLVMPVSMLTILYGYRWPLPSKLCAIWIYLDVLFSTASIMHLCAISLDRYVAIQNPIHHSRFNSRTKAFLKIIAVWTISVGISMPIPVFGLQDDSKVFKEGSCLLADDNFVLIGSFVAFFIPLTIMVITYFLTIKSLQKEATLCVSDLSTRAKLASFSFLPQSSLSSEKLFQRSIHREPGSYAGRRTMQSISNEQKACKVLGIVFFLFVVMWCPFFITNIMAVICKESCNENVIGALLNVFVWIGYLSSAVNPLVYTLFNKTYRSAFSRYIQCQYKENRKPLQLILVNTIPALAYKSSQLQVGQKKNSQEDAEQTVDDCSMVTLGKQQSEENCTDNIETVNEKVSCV

[4] = target: 5-hydroxytryptamine receptor 4 (Cavia porcellus, UniProt O70528); experiment: Displacement of [3H]GR-113808 from 5HT4 receptor in guinea pig striatum
Sequence of 5-hydroxytryptamine receptor 4 (O70528 whole entry): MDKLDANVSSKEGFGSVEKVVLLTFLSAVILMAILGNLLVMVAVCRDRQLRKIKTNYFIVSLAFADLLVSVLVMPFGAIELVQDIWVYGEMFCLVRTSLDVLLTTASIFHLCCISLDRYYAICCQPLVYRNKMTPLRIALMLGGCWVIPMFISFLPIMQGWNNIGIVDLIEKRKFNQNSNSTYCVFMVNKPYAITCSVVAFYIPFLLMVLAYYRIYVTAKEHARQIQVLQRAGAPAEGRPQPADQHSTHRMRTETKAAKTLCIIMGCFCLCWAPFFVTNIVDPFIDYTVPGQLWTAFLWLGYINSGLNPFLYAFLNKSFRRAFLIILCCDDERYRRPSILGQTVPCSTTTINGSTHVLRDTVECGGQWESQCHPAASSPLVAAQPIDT

[5] = target: T3, Adrenergic receptor alpha-1 (Rattus norvegicus, UniProt P15823+P23944+P43140); experiment: Displacement of [3H]prazosin from adrenergic alpha1 receptor in rat cortex
T3 sequence (P15823 whole entry): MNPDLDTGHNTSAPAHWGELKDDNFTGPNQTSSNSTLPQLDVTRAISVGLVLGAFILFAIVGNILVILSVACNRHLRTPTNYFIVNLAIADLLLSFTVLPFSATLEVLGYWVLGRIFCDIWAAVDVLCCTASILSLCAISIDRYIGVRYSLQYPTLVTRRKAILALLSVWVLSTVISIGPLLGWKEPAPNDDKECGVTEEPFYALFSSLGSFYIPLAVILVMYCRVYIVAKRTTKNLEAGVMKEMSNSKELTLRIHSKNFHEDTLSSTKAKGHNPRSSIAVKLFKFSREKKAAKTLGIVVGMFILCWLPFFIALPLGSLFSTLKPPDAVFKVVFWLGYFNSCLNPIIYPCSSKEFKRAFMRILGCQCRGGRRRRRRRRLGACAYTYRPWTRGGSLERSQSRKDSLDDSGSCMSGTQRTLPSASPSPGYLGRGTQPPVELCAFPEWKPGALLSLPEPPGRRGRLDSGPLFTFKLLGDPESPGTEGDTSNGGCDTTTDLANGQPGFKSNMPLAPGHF
T3 sequence (P23944 whole entry): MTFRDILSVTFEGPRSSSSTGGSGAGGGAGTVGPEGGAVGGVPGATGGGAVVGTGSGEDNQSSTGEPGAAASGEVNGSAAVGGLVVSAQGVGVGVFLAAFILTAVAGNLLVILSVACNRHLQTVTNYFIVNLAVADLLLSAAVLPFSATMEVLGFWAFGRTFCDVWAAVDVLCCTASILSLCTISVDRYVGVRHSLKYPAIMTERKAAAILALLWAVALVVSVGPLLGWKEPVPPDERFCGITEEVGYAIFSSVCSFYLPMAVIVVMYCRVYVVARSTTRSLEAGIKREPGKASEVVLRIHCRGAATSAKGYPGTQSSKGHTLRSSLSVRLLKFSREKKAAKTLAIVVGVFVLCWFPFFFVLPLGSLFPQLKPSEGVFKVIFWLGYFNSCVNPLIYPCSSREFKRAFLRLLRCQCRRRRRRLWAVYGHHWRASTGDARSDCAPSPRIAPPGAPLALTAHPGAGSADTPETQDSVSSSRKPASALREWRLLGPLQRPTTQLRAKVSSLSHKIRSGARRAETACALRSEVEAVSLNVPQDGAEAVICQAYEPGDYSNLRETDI
T3 sequence (P43140 whole entry): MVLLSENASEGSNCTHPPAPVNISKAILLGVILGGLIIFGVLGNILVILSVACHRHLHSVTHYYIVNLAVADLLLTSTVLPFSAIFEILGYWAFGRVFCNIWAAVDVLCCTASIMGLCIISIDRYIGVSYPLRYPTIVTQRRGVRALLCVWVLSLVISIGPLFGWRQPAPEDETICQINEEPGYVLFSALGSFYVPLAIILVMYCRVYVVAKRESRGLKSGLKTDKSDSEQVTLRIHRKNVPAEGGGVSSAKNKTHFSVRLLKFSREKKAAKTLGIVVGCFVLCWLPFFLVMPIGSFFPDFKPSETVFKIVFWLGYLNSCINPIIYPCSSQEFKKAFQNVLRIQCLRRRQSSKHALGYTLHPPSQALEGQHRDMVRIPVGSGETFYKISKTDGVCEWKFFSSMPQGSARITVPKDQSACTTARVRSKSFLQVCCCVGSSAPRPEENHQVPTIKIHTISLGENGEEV

[6] = target: T4, Alpha-2A adrenergic receptor (Rattus norvegicus, UniProt P22909); experiment: Displacement of [3H]RX821002 from adrenergic alpha2 receptor in rat cortex
T4 sequence (P22909 whole entry): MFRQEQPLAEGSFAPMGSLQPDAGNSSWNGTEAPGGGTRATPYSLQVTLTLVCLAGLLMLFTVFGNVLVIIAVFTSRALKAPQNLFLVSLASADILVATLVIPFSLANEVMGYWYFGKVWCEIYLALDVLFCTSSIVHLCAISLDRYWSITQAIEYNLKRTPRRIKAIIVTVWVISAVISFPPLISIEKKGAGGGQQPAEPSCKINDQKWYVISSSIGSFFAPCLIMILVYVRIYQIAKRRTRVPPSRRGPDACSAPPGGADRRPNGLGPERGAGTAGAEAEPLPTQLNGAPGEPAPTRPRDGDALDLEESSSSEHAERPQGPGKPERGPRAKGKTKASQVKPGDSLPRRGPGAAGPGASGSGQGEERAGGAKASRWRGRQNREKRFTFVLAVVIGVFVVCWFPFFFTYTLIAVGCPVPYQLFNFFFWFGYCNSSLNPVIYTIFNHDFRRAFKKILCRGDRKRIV

D(1A) dopamine receptor = D(1A) dopamine receptor (Rattus norvegicus, UniProt P18901); experiment: Displacement of [3H]SCH-23390 from dopamine D1 receptor in rat striatum
Sequence of D(1A) dopamine receptor (P18901 whole entry): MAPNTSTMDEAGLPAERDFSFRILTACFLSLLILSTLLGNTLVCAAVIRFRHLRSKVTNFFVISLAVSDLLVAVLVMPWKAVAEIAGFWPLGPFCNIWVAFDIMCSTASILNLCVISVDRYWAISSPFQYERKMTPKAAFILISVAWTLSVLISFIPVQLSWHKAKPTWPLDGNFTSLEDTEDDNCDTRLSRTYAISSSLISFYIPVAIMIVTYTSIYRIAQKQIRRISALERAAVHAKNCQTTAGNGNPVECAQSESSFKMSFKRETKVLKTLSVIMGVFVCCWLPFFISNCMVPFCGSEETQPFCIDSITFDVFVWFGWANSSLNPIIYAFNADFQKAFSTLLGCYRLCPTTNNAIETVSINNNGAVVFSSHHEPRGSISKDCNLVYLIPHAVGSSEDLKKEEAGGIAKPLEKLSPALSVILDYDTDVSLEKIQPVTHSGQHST

D(2) dopamine receptor = D(2) dopamine receptor (Rattus norvegicus, UniProt P61169); experiment: Displacement of [3H]spiperone from dopamine D2 receptor in rat striatum
Sequence of D(2) dopamine receptor (P61169 whole entry): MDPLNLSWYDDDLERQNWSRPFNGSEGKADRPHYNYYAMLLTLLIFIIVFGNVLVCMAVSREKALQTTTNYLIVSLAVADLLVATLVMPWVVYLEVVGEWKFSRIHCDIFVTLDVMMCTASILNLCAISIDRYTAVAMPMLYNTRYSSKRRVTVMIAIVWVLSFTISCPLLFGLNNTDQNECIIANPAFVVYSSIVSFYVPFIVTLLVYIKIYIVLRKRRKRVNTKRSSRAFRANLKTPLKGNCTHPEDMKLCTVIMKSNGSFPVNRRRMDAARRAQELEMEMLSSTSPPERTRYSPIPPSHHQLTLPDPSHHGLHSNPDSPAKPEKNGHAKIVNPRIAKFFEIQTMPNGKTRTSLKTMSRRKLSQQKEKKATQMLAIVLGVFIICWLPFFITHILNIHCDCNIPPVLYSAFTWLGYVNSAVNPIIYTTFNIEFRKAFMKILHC

[7] = target: Muscarinic acetylcholine receptor; experiment: Displacement of [3H]QNB from muscarinic receptor in rat cortex
[8] = target: T5, 5-hydroxytryptamine receptor 3A (Cavia porcellus) (UniProt O70212); experiment: Agonist activity at 5HT3 receptor in voltage-stimulated guinea pig left atrium assessed as positive inotropic potency; format: functional, tissue-based; details: Cardiac atrium
T5 sequence (whole entry): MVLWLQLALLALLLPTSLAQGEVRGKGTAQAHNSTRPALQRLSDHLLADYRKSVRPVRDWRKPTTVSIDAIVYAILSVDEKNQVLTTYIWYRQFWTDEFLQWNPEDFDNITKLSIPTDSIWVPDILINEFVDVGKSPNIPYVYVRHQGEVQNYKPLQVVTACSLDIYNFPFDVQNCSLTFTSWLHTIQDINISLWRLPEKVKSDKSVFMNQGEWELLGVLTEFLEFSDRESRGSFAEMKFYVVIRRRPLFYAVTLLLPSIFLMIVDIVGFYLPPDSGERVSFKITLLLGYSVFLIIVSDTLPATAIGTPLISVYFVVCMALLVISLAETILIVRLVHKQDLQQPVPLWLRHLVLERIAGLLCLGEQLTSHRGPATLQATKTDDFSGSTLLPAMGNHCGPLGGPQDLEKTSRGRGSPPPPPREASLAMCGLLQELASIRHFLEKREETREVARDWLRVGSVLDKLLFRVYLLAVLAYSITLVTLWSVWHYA
Method in brief: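 Isolated guinea pig atria in PSS (Tyrode) with ketanserin 1 µM, 95% O2-5% CO2, pH 7.4, 35 °C. Right atrium beating spontaneously (rate); left atrium paced 1 Hz, 0.6-0.8 ms pulses near 50% threshold (force). Isometric recording after 45-60 min stabilization.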

[9] = target: T5, 5-hydroxytryptamine receptor 3A (Cavia porcellus); experiment: Intrinsic activity at 5HT3 receptor in voltage-stimulated guinea pig left atrium assessed as positive inotropic potency relative to serotonin; format: tissue-based; details: Cardiac atrium
Method in brief: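 Electrically paced guinea pig left atrium (1 Hz) in PSS containing ketanserin 1 µM, pH 7.4, 35 °C. Contractile force recorded isometrically while cumulative concentrations of 0.1-100 µM were added (DMSO ≤0.3%). Intrinsic activity is expressed as the maximal response relative to that of 5-HT.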

Rattus norvegicus [10] = experiment: Agonist activity at 5HT3 receptor in urethane-anesthetized Sprague-Dawley rat assessed as decrease in heart rate at 40 ug/kg, iv up to 30 seconds post-treatment by von Bezold-Jarisch reflex test; format: functional; design: scale not given: the % may be the effect or the level left
Rattus norvegicus [11] = experiment: Antagonist activity at 5HT3 receptor in urethane-anesthetized Sprague-Dawley rat assessed as prevention of 1-phenylbiguanide-induced bradycardia at 1 ug/kg, iv administered 5 mins before 1-phenylbiguanide challenge measured after 5 mins post-treatment by von Bezold-Jarisch reflex test; format: functional; design: scale not given: the % may be the effect or the level left
Rattus norvegicus [12] = experiment: Antagonist activity at 5HT3 receptor in urethane-anesthetized Sprague-Dawley rat assessed as effect on 1-phenylbiguanide-induced bradycardia at 36 ug/kg, iv administered 5 mins before 1-phenylbiguanide challenge measured after 5 to 30 mins post-treatment by von Bezold-Jarisch reflex test; format: functional, organism-based
[13] = target: T5, 5-hydroxytryptamine receptor 3A (Cavia porcellus); experiment: Agonist activity at 5HT3 receptor in voltage-stimulated guinea pig left atrium assessed as positive inotropic potency at 100 uM; format: functional, tissue-based; details: Cardiac atrium
Method in brief: (§1)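 Guinea pig left and right atria were hung in a 15 mL bath of PSS (pH 7.4, 95% O2-5% CO2, 35 °C) with ketanserin 1 µM. The right atrium beat spontaneously; the left was paced at 1 Hz. Cumulative doses (0.1-100 µM; DMSO ≤0.3%) were added after 45-60 min stabilization. Rate or isometric force was recorded. EC50 came from Probit analysis, n≥4. Intrinsic activity was taken relative to 5-HT.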

[14] = target: T5, 5-hydroxytryptamine receptor 3A (Cavia porcellus); experiment: Agonist activity at 5HT3 receptor in spontaneously beating guinea pig right atrium assessed as positive chronotropic potency at 100 uM; format: functional, tissue-based; details: Cardiac atrium; method in brief: as §1
[15] = target: T5, 5-hydroxytryptamine receptor 3A (Cavia porcellus); experiment: Agonist activity at 5HT3 receptor in guinea pig thoracic aorta assessed as positive contractility potency at 100 uM; format: functional, tissue-based
Method in brief: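 Guinea pig aortic helicoidal strips in PSS at 35 °C, aerated, under 1 g resting force, washed every 20 min for 1 h. Compounds added cumulatively 0.1-100 µM (DMSO vehicle); isometric contraction recorded.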

[16] = target: T6, 5-hydroxytryptamine receptor 3A (Cavia porcellus, UniProt O70212); experiment: Antagonist activity at 5HT3 receptor in spontaneously beating guinea pig right atrium assessed as inhibition of serotonin-induced maximum response by noncompetitive binding assay; format: tissue-based, Cardiac atrium
T6 sequence (O70212 whole entry): T5 sequence (whole entry)
Method in brief: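 Spontaneously beating guinea pig right atrium; 5-HT concentration-response curves (0.001-1.0 µM) before and after 30 min antagonist exposure at three concentrations. IC50 is inhibition of 50% of maximal 5-HT response, Probit analysis, n = 4-6.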

Rattus norvegicus [17] = experiment: Agonist activity at 5HT3 receptor in iv dosed urethane-anesthetized Sprague-Dawley rat assessed as induction of bradycardia measured after 5 to 30 mins post-treatment by von Bezold-Jarisch reflex test; format: functional

- Ki [1]: 1.2 nM
- Ki [2]: 480 nM
- Ki [3]: > 10000 nM
- Ki [4]: > 10000 nM
- Ki [5]: > 10000 nM
- Ki [6]: > 10000 nM
- Ki (D(1A) dopamine receptor): > 10000 nM
- Ki (D(2) dopamine receptor): > 10000 nM
- Ki [7]: > 10000 nM
SMILES: N[C@H](CN1CCN(c2nc3cc(F)ccc3n3cccc23)CC1)C(=O)O

- pD2 [8]: 4.31
- Intrinsic activity [9]: 1
SMILES: N=C(N)NC(=N)Nc1ccccc1 [PHENYL BIGUANIDE]
- Activity (Rattus norvegicus [10]): 64%

SMILES: COc1cc(N)c(Cl)cc1C(=O)NC1CN2CCC1CC2 (stereo not given) [ZACOPRIDE]
- Activity (Rattus norvegicus [11]): 100%

- Activity (Rattus norvegicus [12]): inactive
- Ki [1]: 11.7 nM
- pD2 [13]: inactive
- pD2 [14]: inactive
- pD2 [15]: inactive
- IC50 [16]: 1910 nM
SMILES: O=C(O)CN1CCN(c2nc3cc(F)ccc3n3cccc23)CC1
- ED50 (Rattus norvegicus [17]): 0.036 mg/kg
